What is called EC50 is the concentration giving half of the maximal effect. Low values mean higher potency in that assay, high ones lower potency in that assay. For orientation: Ki means a dissociation constant, usually derived from enzyme kinetics or from competition with a known ligand.

Drawing on ChEMBL document CHEMBL1123929, “Investigation of peripheral cholecystokinin receptor heterogeneity by cyclic and related linear analogues of CCK26-33: synthesis and biological properties” (J Med Chem, 1987), this text covers EC50 and Ki for five compounds.

The species entered for one experiment is Rattus norvegicus. Put plainly: Evaluated for agonist activity measured as amylase secretion by rat pancreas. Format: functional. The method in brief: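 Rat pancreas fragments stimulated with peptide (Na salt form). Amylase released into the medium was measured with Phadebas reagent by the Ceska method. EC50 was taken from concentration–response curves. Results are means of three separate experiments, each value in triplicate.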

Another experiment concerns the target T1, Cholecystokinin receptor (Mus musculus, UniProt O08786+P56481).
T1 sequence (O08786 whole entry): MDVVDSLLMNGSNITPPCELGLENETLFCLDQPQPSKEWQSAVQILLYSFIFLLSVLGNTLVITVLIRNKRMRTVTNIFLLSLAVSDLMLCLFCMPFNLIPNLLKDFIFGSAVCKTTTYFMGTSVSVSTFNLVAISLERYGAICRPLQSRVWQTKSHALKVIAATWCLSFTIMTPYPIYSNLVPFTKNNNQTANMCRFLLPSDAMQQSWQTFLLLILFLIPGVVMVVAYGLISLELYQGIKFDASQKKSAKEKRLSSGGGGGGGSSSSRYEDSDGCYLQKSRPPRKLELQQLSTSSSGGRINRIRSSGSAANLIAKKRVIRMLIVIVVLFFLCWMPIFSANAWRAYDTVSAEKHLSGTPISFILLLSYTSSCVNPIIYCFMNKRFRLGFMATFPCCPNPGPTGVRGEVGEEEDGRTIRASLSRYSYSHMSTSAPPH
T1 sequence (P56481 whole entry): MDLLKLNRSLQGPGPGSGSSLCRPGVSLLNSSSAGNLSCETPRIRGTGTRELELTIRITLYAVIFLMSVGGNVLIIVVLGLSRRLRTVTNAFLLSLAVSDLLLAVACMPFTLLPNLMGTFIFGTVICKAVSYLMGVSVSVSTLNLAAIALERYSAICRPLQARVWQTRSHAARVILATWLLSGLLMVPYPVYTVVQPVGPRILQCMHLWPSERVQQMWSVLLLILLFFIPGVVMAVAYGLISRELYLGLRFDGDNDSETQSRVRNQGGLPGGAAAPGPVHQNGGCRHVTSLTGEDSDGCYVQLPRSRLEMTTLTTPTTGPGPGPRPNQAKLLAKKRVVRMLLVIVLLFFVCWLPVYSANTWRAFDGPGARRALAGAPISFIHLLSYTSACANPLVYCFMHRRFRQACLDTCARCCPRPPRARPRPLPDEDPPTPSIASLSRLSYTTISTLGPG
Put plainly: Binding affinity measured by inhibiting [3H]Boc[Nle28,31]CCK27-33 specific binding to Cholecystokinin receptor in mouse brain membranes at a KD concentration of 0.19 nM. The class given is cell membranes, Membrane.

For experiment [1], the species on record is Cavia porcellus. The experiment can be described thus: Evaluated for contractile activities of guinea pig ileum for antagonistic activity (contraction induced by 3, 10e -9M of CCK-8). The class given is functional. The method in brief:
(§1)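 Isolated guinea pig ileum contraction by the Hutchinson and Dockray method, with atropine present (1.5 mg/L). Agonism was tested by direct contraction. Antagonism was tested against contraction evoked by 3 × 10⁻⁹ M CCK8. Peptides were used as Na salts. Values are mean ± SEM of three separate experiments.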

Experiment [2] addresses T2, Cholecystokinin receptor type A (Rattus norvegicus, UniProt P30551).
T2 sequence (P30551 whole entry): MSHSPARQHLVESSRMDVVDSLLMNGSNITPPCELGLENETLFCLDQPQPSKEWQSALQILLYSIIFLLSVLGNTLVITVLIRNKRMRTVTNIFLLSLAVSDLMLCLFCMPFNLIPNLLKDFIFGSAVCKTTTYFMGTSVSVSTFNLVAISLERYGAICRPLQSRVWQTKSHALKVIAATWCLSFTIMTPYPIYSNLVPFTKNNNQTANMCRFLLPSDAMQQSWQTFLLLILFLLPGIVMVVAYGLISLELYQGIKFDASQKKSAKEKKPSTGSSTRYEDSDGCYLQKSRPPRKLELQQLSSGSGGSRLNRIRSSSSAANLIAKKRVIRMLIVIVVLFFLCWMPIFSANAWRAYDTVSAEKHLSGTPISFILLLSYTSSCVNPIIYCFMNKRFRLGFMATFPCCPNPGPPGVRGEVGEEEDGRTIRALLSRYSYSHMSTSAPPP
The experiment can be described thus: Evaluated for binding affinity measured by inhibiting [3H]Boc[Nle28,31]CCK27-33 specific binding to Cholecystokinin receptor in rat pancreas membranes at a KD concentration of 4.4 nM. The class given is cell membranes, Membrane.

The species named for experiment [3] is Cavia porcellus. The experiment can be described thus: Evaluated for contractile activities of guinea pig ileum for agonistic activity. Format: functional. The method in brief:
as §1

Structures are written as SMILES. Non-standard residues stand in square brackets, D forms with d. Residues, ends and D or L forms follow the SMILES beside them. *: point of attachment. sY = N[C@@H](Cc1ccc(OS(=O)(=O)O)cc1)C(=O)O; Nle = CCCC[C@H](N)C(=O)O; Boc = CC(C)(C)OC(=O)* Where only a bound is given, the exact number is not on record here.

In the case of `CCCC[C@H](NC(=O)[C@H](Cc1c[nH]c2ccccc12)NC(=O)[C@H]1CCCCNC(=O)C[C@H](NC(=O)OC(C)(C)C)C(=O)N[C@@H](Cc2ccc(OS(=O)(=O)O)cc2)C(=O)N[C@@H](CCCC)C(=O)N1)C(=O)N[C@@H](CC(=O)O)C(N)=O`, the EC50 in the experiment filed under Rattus norvegicus is more than 1000 nM; in the experiment filed under Cavia porcellus [1] it was more than 10000 nM; in the experiment listed under Cavia porcellus [3], more than 10000 nM. Besides, the results for the Ki (at Cholecystokinin receptor; in experiment [2]) were more than 0.00001 M and more than 10000 nM, respectively.
As for `CCCC[C@H](NC(=O)[C@H](Cc1ccc(OS(=O)(=O)O)cc1)NC(=O)OC(C)(C)C)C(=O)NCC(=O)N[C@@H](Cc1c[nH]c2ccccc12)C(=O)N[C@@H](CCCC)C(=O)N[C@@H](CC(=O)O)C(=O)N[C@@H](Cc1ccccc1)C(N)=O` (Boc-[sY][Nle]GW[Nle]DF-NH2), the results for the EC50 in the experiment filed under Rattus norvegicus and in the experiment filed under Cavia porcellus [3] were 2.8 nM and 3.2 nM, respectively. This compound had a Ki on Cholecystokinin receptor of 1.91e-10 M.
`CCCC[C@H](NC(=O)[C@H](Cc1c[nH]c2ccccc12)NC(=O)[C@@H](CCCCN)NC(=O)[C@H](CCCC)NC(=O)[C@H](Cc1ccc(OS(=O)(=O)O)cc1)NC(=O)[C@H](CC(=O)O)NC(=O)OC(C)(C)C)C(=O)N[C@@H](CC(=O)O)C(=O)N[C@@H](Cc1ccccc1)C(N)=O`: the figures for the EC50 in the experiment listed under Rattus norvegicus, in the experiment listed under Cavia porcellus [1] and in the experiment filed under Cavia porcellus [3] were 40 nM, 15000 nM and more than 10000 nM, respectively. Moreover, the Ki at Cholecystokinin receptor was found to be 3e-07 M; in experiment [2] it was 340 nM.
Turning to `CCCC[C@H](NC(=O)[C@H](Cc1c[nH]c2ccccc12)NC(=O)[C@@H](CCCCN)NC(=O)[C@H](CCCC)NC(=O)[C@H](Cc1ccc(OS(=O)(=O)O)cc1)NC(=O)[C@H](CC(=O)O)NC(=O)OC(C)(C)C)C(=O)N[C@@H](CC(=O)O)C(N)=O`, the EC50 was more than 100000 nM in the experiment listed under Rattus norvegicus, more than 10000 nM in the experiment filed under Cavia porcellus [1] and more than 10000 nM in the experiment listed under Cavia porcellus [3]. Besides, the values for the Ki (at Cholecystokinin receptor; in experiment [2]) were more than 1e-05 M and more than 10000 nM, respectively.
Turning to `CSCC[C@H](NC(=O)[C@H](Cc1ccc(OS(=O)(=O)O)cc1)NC(=O)[C@@H](N)CC(=O)O)C(=O)NCC(=O)N[C@@H](Cc1c[nH]c2ccccc12)C(=O)N[C@@H](CCSC)C(=O)N[C@@H](CC(=O)O)C(=O)N[C@@H](Cc1ccccc1)C(N)=O` [SINCALIDE], the EC50 in the experiment filed under Rattus norvegicus came out at 1 nM; in the experiment filed under Cavia porcellus [3] it was 2 nM. The compound further registered a Ki at Cholecystokinin receptor of 4.91e-10 M.
